From ChEMBL document CHEMBL4270576, “Discovery of a benzenesulfonamide-based dual inhibitor of microsomal prostaglandin E2 synthase-1 and 5-lipoxygenase that favorably modulates lipid mediator biosynthesis in inflammation” (Eur J Med Chem, 2018)
Activity calls are given as the source filed them. The calls are words filed in the database; no cut-off is given here.

Columns and labels:
[1] = molecular target: T1, Polyunsaturated fatty acid lipoxygenase ALOX15 (Homo sapiens) (UniProt P16050); assay: Modulation of 15-LO-mediated 17-HDHA level in human M2 macrophages derived from IL4-polarized human monocyte derived macrophages at 3 uM preincubated for 15 mins followed by Escherichia coli (O6:K2:H1) challenge for 90 mins by LC-MS/MS analysis
T1 sequence (whole entry): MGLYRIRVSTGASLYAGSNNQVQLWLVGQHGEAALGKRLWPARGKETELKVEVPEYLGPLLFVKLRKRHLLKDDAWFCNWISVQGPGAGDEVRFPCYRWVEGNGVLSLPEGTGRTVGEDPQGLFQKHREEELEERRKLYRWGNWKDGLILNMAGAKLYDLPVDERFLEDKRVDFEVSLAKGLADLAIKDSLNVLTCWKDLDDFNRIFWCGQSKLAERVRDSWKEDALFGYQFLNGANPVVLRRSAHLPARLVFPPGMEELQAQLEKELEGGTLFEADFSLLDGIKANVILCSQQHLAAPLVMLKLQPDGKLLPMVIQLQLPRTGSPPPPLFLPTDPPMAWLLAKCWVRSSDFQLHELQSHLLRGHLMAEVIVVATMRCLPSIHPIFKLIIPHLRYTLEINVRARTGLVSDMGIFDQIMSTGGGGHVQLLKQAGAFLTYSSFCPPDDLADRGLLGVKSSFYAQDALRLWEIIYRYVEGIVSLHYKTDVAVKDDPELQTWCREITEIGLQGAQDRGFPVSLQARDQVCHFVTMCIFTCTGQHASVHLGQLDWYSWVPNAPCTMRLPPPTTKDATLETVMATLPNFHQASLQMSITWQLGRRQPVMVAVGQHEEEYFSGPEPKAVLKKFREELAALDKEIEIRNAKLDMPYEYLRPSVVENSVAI
Method in brief: (§1)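 Monocytes differentiated 6 days with M-CSF (20 ng/ml), then polarized 48 h with IL-4 20 ng/ml (M2). Cells (2 × 10^6) in PBS/1 mM CaCl2 pre-incubated 15 min at 37 °C with 3 µM compound or 0.1% DMSO, then challenged with E. coli O6:K2:H1 (1:50) for 90 min. Lipid mediators extracted by SPE with deuterated internal standards and quantified by UPLC-MS/MS as % of vehicle.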

[2] = molecular target: T2, Polyunsaturated fatty acid 5-lipoxygenase (Homo sapiens) (UniProt P09917); assay: Inhibition of recombinant human 5-LO expressed in Escherichia coli BL21 (DE3) using 2.5 to 80 uM arachidonic acid as substrate […] followed by CaCl2 and substrate addition measured after 10 mins by RP-HPLC analysis
T2 sequence (whole entry): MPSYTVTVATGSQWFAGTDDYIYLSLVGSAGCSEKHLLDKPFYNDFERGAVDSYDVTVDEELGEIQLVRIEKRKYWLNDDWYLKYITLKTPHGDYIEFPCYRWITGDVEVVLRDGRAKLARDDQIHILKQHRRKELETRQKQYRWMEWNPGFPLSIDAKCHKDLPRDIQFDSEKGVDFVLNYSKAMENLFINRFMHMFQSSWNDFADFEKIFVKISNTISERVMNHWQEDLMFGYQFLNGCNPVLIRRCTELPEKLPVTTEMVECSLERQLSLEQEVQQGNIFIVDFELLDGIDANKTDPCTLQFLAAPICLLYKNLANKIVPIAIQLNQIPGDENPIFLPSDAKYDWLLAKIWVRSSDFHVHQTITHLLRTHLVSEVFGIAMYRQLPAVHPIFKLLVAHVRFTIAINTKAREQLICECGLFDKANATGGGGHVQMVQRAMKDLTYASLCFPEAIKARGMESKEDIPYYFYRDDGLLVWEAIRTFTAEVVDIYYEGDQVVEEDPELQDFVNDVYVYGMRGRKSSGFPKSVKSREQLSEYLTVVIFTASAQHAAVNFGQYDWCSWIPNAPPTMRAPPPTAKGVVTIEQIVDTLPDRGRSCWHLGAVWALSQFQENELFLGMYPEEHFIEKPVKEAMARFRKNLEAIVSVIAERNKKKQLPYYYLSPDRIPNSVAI

Mus musculus = assay: Antiinflammatory activity in zymosan induced CD-1 mouse model of inflammation assessed as reduction in LTB4 levels in air pouch at 10 mg/kg, ip preincubated for 30 mins followed by zymosan challenge and measured after 4 hrs by ELISA; type: functional, organism-based
Method in brief: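 Air pouch formed by s.c. injection of 2.5 mL sterile air in CD-1 mice; on day 6, 10 mg/kg i.p. (2% DMSO/saline) given 30 min before 1 ml 1% w/v zymosan into the pouch. After 4 h, exudate collected with 1 ml saline and centrifuged; leukocytes counted in Burker chamber; LTB4 in supernatant by ELISA (ng/mL). n=6 mice per group.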

[3] = molecular target: T2, Polyunsaturated fatty acid 5-lipoxygenase (Homo sapiens); assay: Inhibition of 5-LO in human M1 macrophages derived from LPS/IFNgamma-polarized human monocyte derived macrophages assessed as effect on 5-HETE level at 3 uM preincubated for 15 mins followed by Escherichia coli (O6:K2:H1) challenge for 90 mins by LC-MS/MS analysis; parameters: scale not given: the % may be the effect or the level left
Method in brief: (§2)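 Monocytes differentiated 6 days with GM-CSF (20 ng/ml) in RPMI/10% FCS, then polarized 48 h with LPS 100 ng/ml plus IFN-γ 20 ng/ml (M1). Cells (2 × 10^6) in PBS with 1 mM CaCl2 pre-incubated 15 min at 37 °C with 3 µM compound or 0.1% DMSO, then E. coli O6:K2:H1 (1:50) for 90 min. Methanol with deuterated standards added; SPE; UPLC-MS/MS; expressed as % of vehicle.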

Cyclooxygenase = Cyclooxygenase (Homo sapiens, UniProt P35354+P23219); assay: Inhibition of COX1/2 (unknown origin) at 10 uM; type: protein assay
Homo sapiens [4] = organism: Homo sapiens; assay: Modulation of LO-mediated RvD2 level in human M2 macrophages derived from IL4-polarized human monocyte derived macrophages at 3 uM preincubated for 15 mins followed by Escherichia coli (O6:K2:H1) challenge for 90 mins by LC-MS/MS analysis; method in brief: as §1
[5] = molecular target: T2, Polyunsaturated fatty acid 5-lipoxygenase (Homo sapiens); assay: Inhibition of nuclear localization of 5-LO (unknown origin) expressed in HEK293 cells at 10 uM preincubated for 10 mins followed by Ca2+ ionophore A23187 stimulation for 20 mins and measured after 1 hr by DAPI staining-based immunofluorescence microscopic analysis; type: cell-based
Method in brief: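 HEK293 cells stably expressing 5-LO and FLAP, on poly-L-lysine coverslips, pre-incubated 10 min with 10 µM compound or 0.1% DMSO, then stimulated with 2.5 µM A23187 for 20 min at 37 °C. After fixation and permeabilization, stained with anti-5-LO and anti-FLAP antibodies and fluorescent secondaries; imaged by immunofluorescence microscopy, 100 cells from three experiments.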

[6] = molecular target: T2, Polyunsaturated fatty acid 5-lipoxygenase (Homo sapiens); assay: Inhibition of 5-LO in human M1 macrophages derived from LPS/IFNgamma-polarized human monocyte derived macrophages assessed as effect on 5,6-diHETE level at 3 uM preincubated for 15 mins followed by Escherichia coli (O6:K2:H1) challenge for 90 mins by LC-MS/MS analysis; parameters: scale not given: the % may be the effect or the level left; method in brief: as §2
Homo sapiens [7] = organism: Homo sapiens; assay: Modulation of LO-mediated PD1 level in human M2 macrophages derived from IL4-polarized human monocyte derived macrophages at 3 uM preincubated for 15 mins followed by Escherichia coli (O6:K2:H1) challenge for 90 mins by LC-MS/MS analysis; method in brief: as §1

Activity [1]: 124%
inhibition [2]: Active
Activity [3]: 35%
inhibition (INH) (Cyclooxygenase): Not Active
Activity (Homo sapiens [4]): 128%
inhibition [5]: inactive
Activity [6]: 13%
Activity (Homo sapiens [7]): 110%
SMILES: O=C(O)c1ccc(N(Cc2cccc(OCc3ccccc3)c2)S(=O)(=O)c2ccc(-c3ccccc3)cc2)cc1
Activity (Mus musculus): Active
